Source: PubChem BioAssay
Rows were chosen to be rich in hits. Some 2.5% of all compounds tested hit in one or more screens of this group.
Glyco luc inh: blocks N-linked glycosylation in D54 reporter cells. D54 ERlucT glycosylation luciferase reporter, 24 h; percent of 100 nM tunicamycin response. reporter increase, % at 12.5 µM. 360,000 tested, 0.23% active;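 active = mean luciferase reporter signal, scaled so untreated is 0 and the glycosylation-blocking control 100, at or above a set limit in every replicate; inconclusive = mean reaches the limit but not every replicate does; inactive = mean below the limit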;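 note: luciferase carries N-glycosylation sites so blocking glycosylation raises the light; 0% = median of neutral control wells and 100% = median of 100 nM tunicamycin wells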
FN deposit inh: fibronectin deposition inhibition; 350,000 tested, 0.086% active; AH1F fibroblasts, Alexa488-fibronectin deposition fluorescence, overnight; AID 743247; inhibition, % at 12.6 µM;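 active = mean inhibition across replicates of 30% or more, regardless of how many single replicates reach that level; inconclusive = mean under 30% yet at least half of replicates reach 30%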;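 note: positive control wells lacked labelled fibronectin entirely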
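Material: AH1F fibroblast monolayer depositing Alexa488-labelled fibronectin into matrix | Input: 10000 AH1F cells/well | Medium: DMEM plus 2% serum, read in PBS | Reagent: Alexa488-fibronectin, 24 nM final in well | Compound dosing: One dose per compound, pinned | Schedule: 1 h adhesion, overnight exposure | Measured by: Fluorescence at 485 nm excitation, 525 nm emission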
EWS-Fli block: EWS/Fli transcriptional activity inhibition | A673 NR0B1-luciferase reporter, viability-normalised | 350,000 tested, 0.67% active | inhibition, % at 12.6 µM | AID 651661;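 active = mean inhibition of at least 50% after viability correction, with every replicate also passing that limit; inconclusive = mean reaches 50% but only one of two replicates passes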;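 note: firefly luciferase signal divided by Alamar Blue viability fluorescence both relative to DMSO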
Env fusion inh: HIV envelope-mediated fusion inhibition | inhibition, % at 12.3 µM | AID 651610 | 360,000 tested, 1.1% active | HeLa-JRFL Env/CEM21 cell fusion, luciferase;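 active = mean replicate inhibition score of at least 50 and every replicate individually at or above 50; inconclusive = only one of the two criteria met; inactive = mean below 50 and not all replicates reaching 50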;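 note: 0% = plate neutral controls and 100% = maraviroc near 300 nM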
PAX8 reporter: PAX8 transcriptional activity inhibition; RMG-I TPO-luciferase reporter, SteadyGlo, 24 h; inhibition, % at 12.6 µM; 360,000 tested, 1.2% active; AID 652154;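 active = mean replicate inhibition at least 60% with every replicate also reaching 60%; inconclusive = only one of the two criteria is met; inactive = mean below 60% and not all replicates reaching 60%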;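 note: luciferase light reporting Pax8 driven TPO promoter activity; plate controls were median of neutral control wells for no effect and mitoxantrone controls for full effect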
MLL AF4-AF9 inh: blocks AF4 peptide binding to human AF9; 350,000 tested, 0.47% active; AID 651704; P42568; inhibition, % at 10 µM; AlphaScreen, biotin-AF4 peptide binding to FLAG-AF9;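 active = every replicate reaching a set inhibition limit, whatever the replicate mean, cut at about 25% in these data; inconclusive = mean inhibition reaches that limit but some replicates miss it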;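 note: 0% = plate neutral control median and 100% = total signal loss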
Target sequence (P42568 whole entry, looked up): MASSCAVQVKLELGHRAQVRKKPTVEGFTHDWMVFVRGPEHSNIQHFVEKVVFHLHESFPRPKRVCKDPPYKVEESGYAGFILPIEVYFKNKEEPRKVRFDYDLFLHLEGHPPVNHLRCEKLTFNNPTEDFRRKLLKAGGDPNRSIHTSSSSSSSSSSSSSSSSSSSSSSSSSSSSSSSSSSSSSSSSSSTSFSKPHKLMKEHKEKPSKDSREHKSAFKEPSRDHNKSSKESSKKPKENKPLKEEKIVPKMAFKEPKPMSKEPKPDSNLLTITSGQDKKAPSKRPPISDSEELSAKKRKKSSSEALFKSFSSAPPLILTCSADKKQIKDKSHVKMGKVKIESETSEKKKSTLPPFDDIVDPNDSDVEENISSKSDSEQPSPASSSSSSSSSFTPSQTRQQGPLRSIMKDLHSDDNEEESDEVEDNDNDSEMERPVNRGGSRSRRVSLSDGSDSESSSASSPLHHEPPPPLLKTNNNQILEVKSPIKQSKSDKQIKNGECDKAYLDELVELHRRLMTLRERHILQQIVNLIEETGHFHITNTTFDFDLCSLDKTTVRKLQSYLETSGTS
Active calls of the source: *; ? = inconclusive; . = no result shown; ! = repeats disagree; [ ] = another dose, or the depositor's remark.

SMILES	Glyco luc inh	FN deposit inh	EWS-Fli block	Env fusion inh	PAX8 reporter	MLL AF4-AF9 inh
COc1ccc2c3c([nH]c2c1)[C@H](CO)NCC31CCN(C(=O)Nc2ccc(F)cc2F)CC1	.	.	0.1	.	.	15.0
C#CCn1c(=NC(=O)c2ccco2)sc2cccc(Cl)c21	-0.8	-5.2	-17.7	-134.8	8.4	30.5*
C=CS(=O)(=O)c1c2cc(OC)ccc2nc2ccc(OC)cc12	53.1*	3.8	-30.9	9.7	45.8	-2.2
C[C@@H]1CN([C@H](C)CO)C(=O)c2cc(NS(=O)(=O)c3ccc(Cl)cc3)ccc2O[C@@H](C)CCCCO[C@@H]1CN(C)Cc1ccccc1	.	-12.5	7.9	65.2*[16.7 µM]	111.6*	0.8
O=C1CCCN1c1ccc(S(=O)(=O)NCCOc2ccccc2)cc1	-0.2	5.2	.	30.5	10.0	.
CCC1CCCCN1Cc1c(O)ccc2c(=O)c(-c3ccccc3OC)coc12 (stereo not given)	-1.2	-4.5	-0.9	4.5	-17.1	29.1*
COc1ccc(S(=O)(=O)N(C)C[C@H]2OCCCC[C@@H](C)Oc3ccc(NS(C)(=O)=O)cc3C(=O)N([C@@H](C)CO)C[C@H]2C)cc1	.	.	-5.6	18.3[16.7 µM]	1.3	1.0
COc1ccccc1N1CCN(CCOc2c(OC)cccc2OC)CC1	0.3	6.7	.	62.7*	.	.
CO[C@@H](CN(C)C(=O)c1ccccc1F)[C@@H](C)CN([C@H](C)CO)S(=O)(=O)c1ccc(C)cc1	.	3.2	-2.3	.	.	-1.6
CN(C(=O)c1ccc(Oc2ccc([N+](=O)[O-])cc2)cc1)C1CCCCC1	-3.6	-5.5	15.5	58.8*	17.7	2.2
COc1cccc(C#Cc2ccc([C@@H]3[C@@H](C#N)N(C(=O)C4CCCC4)[C@@H]3CO)cc2)c1	.	-17.8	0.7	.	.	-6.2
CN1CCN(C(=O)C[C@@H]2C[C@H]3c4cc(NC(=O)Cc5ccncc5)ccc4O[C@H]3[C@@H](CO)O2)CC1	.	.	4.7	-4.7[16.7 µM]	-6.3	-0.8
C[C@@H]1CN([C@@H](C)CO)C(=O)c2cc(-c3ccccc3)cnc2O[C@H]1CN(C)C(=O)c1cccc(F)c1	.	-25.3	5.1	5.6[16.7 µM]	.	.
C[C@@H]1CN([C@H](C)CO)C(=O)c2cc(NC(=O)Nc3ccc(C(F)(F)F)cc3)ccc2O[C@@H](C)CCCCO[C@H]1CN(C)Cc1ccc(C(F)(F)F)cc1	.	1.3	13.4	63.9*[16.7 µM]	19.5	.
O=C(c1ccc(F)cc1)C1CCN(CCn2c(=O)[nH]c3ccccc3c2=O)CC1	-1.5	.	0.2	60.6*!	-4.7	-1.0
Cc1cccc(N2CCN(C(=O)c3cc(S(=O)(=O)N4CCOCC4)cn3C)CC2)c1C	2.8	1.9	12.6	-11.0	3.8	1.5
FC(F)(F)c1cccc(NC(=S)NCc2ccc(Cl)cc2)c1	-3.5	4.1	.	63.9*	17.2	.
CC(CCc1ccccc1)NCc1cccc2ccccc12 (stereo not given)	0.0	-6.0	23.6	65.8*	18.9	0.9
CC(=O)NC(c1ccc(Cl)cc1Cl)c1ccc2cccnc2c1O (stereo not given)	-10.8	20.7	46.6	-18.3	83.3*	7.9
CO[C@H]1CN(C)C(=O)c2cc(NC(=O)c3ccccc3)ccc2OC[C@H](C)N(C(=O)CN(C)C)C[C@H]1C	.	9.2	3.9	.	.	1.5
C[C@H](CO)N1C[C@H](C)[C@@H](CN(C)S(=O)(=O)c2ccc(F)cc2)Oc2c(NC(=O)NC3CCCCC3)cccc2C1=O	-1.4	-9.0	11.4	-10.6	12.3	49.0*!
COc1ccccc1C#Cc1ccc2c(c1)O[C@@H](CN(C)Cc1ccncc1)[C@H](C)CN([C@@H](C)CO)S2(=O)=O	.	.	33.5	32.7[16.7 µM]	101.3*	1.2
O=C(C[C@@H]1CC[C@@H]2[C@H](COC[C@@H](O)CN2C(=O)Nc2ccc(Cl)c(Cl)c2)O1)NCc1ccc(Cl)cc1	.	0.7	0.3	.	95.6*	-1.4
COc1ccccc1S(=O)(=O)N[C@@H]1C=C[C@H](CC(=O)NCc2cc(F)cc(F)c2)O[C@H]1CO	.	.	-1.0	-17.1[16.7 µM]	-4.1	-1.5
O=C(N/N=C/c1ccc(Cl)cc1)c1sccc1OCc1ccc(F)cc1	33.1*	.	.	.	.	.
SMILES	Glyco luc inh	FN deposit inh	EWS-Fli block	Env fusion inh	PAX8 reporter	MLL AF4-AF9 inh
CN(C)C(CNC(=O)c1ccc(Br)cc1)c1ccco1 (stereo not given)	-0.3	-8.7	-9.7	-1.6	4.8	1.2
N#C[C@H]1[C@H](c2ccc(-c3ccccc3F)cc2)[C@H](CO)N1C(=O)c1ccccn1	.	9.0	-5.1	-0.8[16.7 µM]	-0.2	-2.6
O=C(Nc1ccc(OC(F)F)cc1)Nc1cccc(C(F)(F)F)c1	-16.7	-4.3	.	74.9*	.	.
C[C@H]1CN([C@@H](C)CO)C(=O)Cc2cc(NC(=O)Nc3ccc(C(F)(F)F)cc3)ccc2O[C@@H]1CN(C)S(=O)(=O)c1ccc(F)cc1	.	.	-3.8	9.3[16.7 µM]	13.7	.
CC(=O)Nc1ccc2c(c1)C(=O)N(C)C[C@@H](C)[C@H](CN(C)C(C)=O)O2	.	4.2	.	.	.	.
C[C@@H]1CN([C@H](C)CO)C(=O)c2cccc(NC(=O)Nc3ccc4c(c3)OCO4)c2O[C@@H]1CN(C)C(=O)Nc1ccc2c(c1)OCO2	.	.	-1.9	1.9[16.7 µM]	-2.0	7.6
C[C@H]1CCCCO[C@H](CN(C)CC2CCCCC2)[C@@H](C)CN([C@@H](C)CO)C(=O)c2cc(NC(=O)Nc3cccc4ccccc34)ccc2O1	.	.	89.2*	16.3[16.7 µM]	9.5	16.0
N#C[C@H]1[C@@H](c2ccc(-c3cccc(F)c3)cc2)[C@@H](CO)N1C(=O)NC1CCCCC1	.	-9.3	.	.	68.3*	0.6
CC(=O)c1ccc(NC(=O)CNC2CCCCC2)cc1	-5.1	-4.8	2.4	1.9	-1.3	3.6
COc1ccc(NC(=O)Nc2ccc3c(c2)CC(=O)N([C@H](C)CO)C[C@H](C)[C@H](CN(C)S(=O)(=O)c2cccs2)O3)cc1	.	-8.7	-8.8	70.1*[16.7 µM]	-23.9	0.8
COc1cccc(/C=N/Nc2ncnc(Cl)c2N)c1O	-11.5	4.0	4.7	55.4*	.	4.7
CC(=O)N(C)C[C@@H]1Oc2cc(-c3ccccc3C)ccc2S(=O)(=O)N([C@H](C)CO)C[C@H]1C	.	.	-7.2	-22.3[16.7 µM]	.	-1.4
N#C[C@H]1[C@@H](c2ccc(-c3cccc(F)c3)cc2)[C@H](CO)N1C(=O)NC1CCCC1	.	15.7	-4.1	9.4[16.7 µM]	5.6	-0.8
CO[C@@H]1CN(C)C(=O)c2cc(NC(=O)C3CCOCC3)ccc2OC[C@@H](C)N(C(C)=O)C[C@@H]1C	.	-6.9	-3.1	-3.3[16.7 µM]	-3.1	1.7
CN1c2ccc(C#Cc3cccnc3)cc2[C@H]2[C@H](CCN2C(=O)c2cccnc2)[C@H]1CO	.	1.7	1.4	.	-7.6	3.5
CCOC(=O)c1ccccc1NC(=O)Cn1c(=O)n(Cc2ccccc2)c(=O)c2c(C)c(C)sc21	-0.3	7.4	.	58.4*	-8.0	.
COc1ccc(C2=CC(=O)CC(c3ccc(OC)cc3)C2)cc1 (stereo not given)	1.7	1.0	-20.5	3.3	-10.9	-1.3
O=C(Nc1cccc(NC(=O)c2ccccc2Cl)c1)c1ccc([N+](=O)[O-])o1	-16.9	10.2	38.0	-26.6	98.2*	2.0
